Experiment [1] concerns T47D. Description: Stimulation of human T47D cell proliferation up to 100 uM after 96 hrs by alamar blue assay relative to estradiol. The experiment is classed as functional, cell-based. In short, it runs like this:
(§1)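 Compounds were given alone at 0.1, 1, 10 and 100 µM, and stimulation of proliferation was compared with estradiol at 1–100 pM. Cell proliferation assay as in an earlier report.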

Experiment [2] relates to MCF7. Description: Antiestrogenic activity in human MCF7 cells assessed as drug level causing inhibition of 100 pM E2-enhanced cell proliferation to level equivalent to 50 pM E2 after 96 hrs by alamar blue assay. The format is functional. In short, it runs like this:
(§2)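 Cells seeded at 1 × 10^4 per well in phenol red-free RPMI with 5% DCC-treated FBS. E2 was added from a 20 nM solution to give 100 pM and preincubated 1 h at 37 °C, 5% CO2. Compounds were then added at 0.1, 1, 10 and 100 µM for 96 h, with serially diluted tamoxifen as positive control. Antagonism was judged from cell populations. iEqE values were obtained by linear regression over four concentrations.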

Experiment [3] deals with T47D. Description: Antiestrogenic activity in human T47D cells assessed as drug level causing inhibition of 100 pM E2-enhanced cell proliferation to level equivalent to 10 pM E2 after 96 hrs by alamar blue assay. The experiment is classed as functional. The essentials: as §2
On the technique in general: The colour change of resazurin is a common sign of viable cells or microbes.

The test system of experiment [4] is MCF7. Description: Stimulation of human MCF7 cell proliferation up to 100 uM after 96 hrs by alamar blue assay relative to estradiol. The format is functional, cell-based. The essentials: as §1
The test system of experiment [5] is MCF7. Description: Antiestrogenic activity in human MCF7 cells assessed as drug level causing inhibition of 100 pM E2-enhanced cell proliferation to level equivalent to 1 pM E2 after 96 hrs by alamar blue assay. The experiment is classed as functional. In short, it runs like this: as §2
Experiment [6] has as its system MCF7. Description: Antiestrogenic activity in human MCF7 cells assessed as inhibition of E2-enhanced cell proliferation at 0.1 to 100 uM after 96 hrs by alamar blue assay. The experiment is classed as functional. The essentials: as §2
Experiment [7] deals with MCF7. Description: Antiestrogenic activity in human MCF7 cells assessed as drug level causing inhibition of 100 pM E2-enhanced cell proliferation to level equivalent to 10 pM E2 after 96 hrs by alamar blue assay. The experiment is classed as functional. In short, it runs like this: as §2
For experiment [8], the system named is T47D. Description: Antiestrogenic activity in human T47D cells assessed as drug level causing inhibition of 100 pM E2-enhanced cell proliferation to level equivalent to 1 pM E2 after 96 hrs by alamar blue assay. The experiment is classed as functional. In short, it runs like this: as §2
Experiment [9] has as its system T47D. Description: Antiestrogenic activity in human T47D cells assessed as drug level causing inhibition of 100 pM E2-enhanced cell proliferation to level equivalent to 50 pM E2 after 96 hrs by alamar blue assay. The experiment is classed as functional. The essentials:
as §2

The test system of experiment [10] is T47D. Description: Antiestrogenic activity in human T47D cells assessed as inhibition of E2-enhanced cell proliferation at 0.1 to 100 uM after 96 hrs by alamar blue assay. The experiment is classed as functional. In short, it runs like this:
as §2

Molecules are shown by their SMILES. Calls of active or inactive are those of the source. No cut-off for these calls is given here.

From ChEMBL document CHEMBL1154802, “Antiestrogenic constituents of the Thai medicinal plants Capparis flavicans and Vitex glabrata” (2009) come the findings set out here.

As to `COc1cc([C@H]2OC[C@H]3[C@@H]2CO[C@@H]3c2cc(OC)c(O[C@@H]3O[C@H](CO)[C@@H](O)[C@H](O)[C@H]3O)c(OC)c2)ccc1O`, the result in experiment [1] and in [4] was inactive. The Activity in experiment [2] was less than 0.1 µM; in experiment [3] it was 2 µM; in [5], greater than 100 µM; in experiment [7], less than 0.1 µM; in experiment [8], greater than 100 µM; in experiment [9] it was less than 0.1 µM. The “inhibition (INH)” value in experiment [6] is on record as greater than 90%.

Regarding `Nc1ncnc2c1ncn2[C@@H]1O[C@H](CO)[C@@H](O)[C@H]1O` [ADENOSINE], the result in [1] and in experiment [4] was inactive. Also, the Activity in experiment [2] was less than 0.1 µM; in experiment [3], 69 µM; in experiment [5] it was greater than 100 µM; in [7], less than 0.1 µM; in experiment [8], greater than 100 µM; in experiment [9] it was 2 µM. For the same compound, in experiment [6], the “inhibition (INH)” value is reported as greater than 90%.

Turning to `O=c1cc(-c2ccc(O)cc2)oc2cc(O[C@@H]3O[C@H](CO)[C@@H](O)[C@H](O)[C@H]3O)cc(O)c12` [APIGETRIN], the result in experiment [1] and in experiment [4] was inactive. Moreover, the Activity was less than 0.1 µM in experiment [2]; less than 0.1 µM in experiment [3]; greater than 100 µM in [5]; less than 0.1 µM in experiment [7]; 2 µM in experiment [8]; less than 0.1 µM in experiment [9]. Besides, the “inhibition (INH)” value in [6] is reported as greater than 90%.

On to `COc1cc(/C=C/C(=O)O[C@H]2C[C@@H]3C(C(=O)O)=CO[C@@H](O[C@@H]4O[C@H](CO)[C@@H](O)[C@H](O)[C@H]4O)[C@@H]3[C@@H]2C)ccc1O` [KHAINAOSIDE B], for which the outcome in [1] and in [4] was inactive. The Activity in [2] is less than 0.1 µM; in experiment [3], less than 0.1 µM; in experiment [5], greater than 100 µM; in experiment [7], less than 0.1 µM; in experiment [8], greater than 100 µM; in experiment [9], less than 0.1 µM. The “inhibition (INH)” value in experiment [6] and in experiment [10] was greater than 90% in each case.

In the case of `COc1cc(/C=C/CO)ccc1O[C@@H]1O[C@H](COC(=O)/C=C/c2ccc(O)c(O)c2)[C@@H](O)[C@H](O)[C@H]1O` [KHAINAOSIDE C], the outcome in experiment [1] and in experiment [4] was inactive. For the same compound, the Activity is 4 µM in experiment [2]; less than 0.1 µM in [3]; 5 µM in experiment [5]; 4 µM in experiment [7]; greater than 100 µM in [8]; less than 0.1 µM in [9]. For the same compound, in [10], the “inhibition (INH)” value is recorded as greater than 90%.

`COc1cc(O[C@@H]2O[C@H](CO)[C@@H](O)[C@H](O)[C@H]2O)cc(OC)c1O` [KOABURASIDE]: the outcome in [1] and in experiment [4] was inactive. In addition, the Activity is less than 0.1 µM in experiment [2]; 37 µM in [3]; greater than 100 µM in experiment [5]; less than 0.1 µM in experiment [7]; 70 µM in experiment [8]; 2 µM in [9]. The “inhibition (INH)” value in experiment [6] is given as greater than 90%.
